In ChEMBL document CHEMBL1155425, “Synthesis and antitumor activity of 1-mesityl-3-(2-naphthoylmethano)-1H-imidazolium bromide” (Bioorg Med Chem Lett, 2010):

What was measured:
SMMC-7721 = assay: Cytotoxicity in human SMMC7721 cells after 48 hrs by MTT assay; format: functional, cell-based; settings: SMMC-7721, 48 h
How it was run: (§1)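 Cells grown at 37 °C, 5% CO₂, in RPMI 1640 with 10% fetal serum. Exposed 48 h to compound at 0.1–100 µg/mL. Viability by MTT, absorbance at 570 nm. IC50 is the concentration giving 50% reduction in absorbance versus untreated cells; triplicate tests.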

K562 [1] = assay: Cell cycle arrest in human K562 cells assessed as accumulation at G2/M phase at 10 ug/ml after 24 hrs by flow cytometry; format: functional
How it was run: (§2)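 K562 cells, synchronized, treated 24 h. Trypsinized, washed in PBS, fixed overnight in ice-cold 70% EtOH. Treated with RNase A 100 µg/mL at 37 °C for 30 min, then stained with propidium iodide (final 50 µg/mL). 20,000 cells analyzed by flow cytometry for DNA content; phase percentages representative of three independent experiments.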

K562 [2] = assay: Cell cycle arrest in human K562 cells assessed as accumulation at S phase at 10 ug/ml after 24 hrs by flow cytometry; format: functional; how it was run: as §2
[3] = Selectivity ratio of IC50 for human A549 cells to IC50 for human Hep2 cells; format: functional
A549 [4] = assay: Cytotoxicity in human A549 cells after 48 hrs by MTT assay; format: functional, cell-based; settings: A549, 48 h; how it was run: as §1
K562 [5] = assay: Cell cycle arrest in human K562 cells assessed as accumulation at G1 phase at 10 ug/ml after 24 hrs by flow cytometry; format: functional; how it was run: as §2
K562 [6] = assay: Cell cycle arrest in human K562 cells assessed as accumulation at S phase at 2 ug/ml after 24 hrs by flow cytometry; format: functional; how it was run: as §2
Raji = assay: Cytotoxicity in human Raji cells after 48 hrs by MTT assay; format: functional, cell-based; how it was run: as §1
[7] = Selectivity ratio of IC50 for human A549 cells to IC50 for human Raji cells; format: functional
HEp-2 = assay: Cytotoxicity in human Hep2 cells after 48 hrs by MTT assay; format: functional, cell-based; settings: HEp-2, 48 h; how it was run: as §1
A549 [8] = assay: Antitumor activity against human A549 cells xenografted in nude mouse assessed as increase in tumor volume at 4 mg/kg, ip administered every 2 days for 19 days measured on day 19 postimplantation relative to tumor volume on day of implantation; format: functional; settings: route intraperitoneal
How it was run: (§3)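 Nude mice implanted s.c. in right flank with A549 cells (2 × 10⁷ cells/mL) on day 0. Treatment began at mean tumor ~100 mm³ (day 1). Compound in 0.5% CMC-Na given ip every 2 days for 19 days, 0.2 mL per 20 g body weight; cisplatin 1 mg/kg as reference. Caliper volume (W² × L)/2, expressed as RTV = TVn/TV₁.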

EJ = assay: Cytotoxicity in human EJ cells after 48 hrs by MTT assay; format: functional, cell-based; how it was run: as §1
K562 [9] = assay: Cell cycle arrest in human K562 cells assessed as accumulation at G2/M phase at 2 ug/ml after 24 hrs by flow cytometry; format: functional; how it was run: as §2
K562 [10] = assay: Induction of apoptosis in human K562 cells at 2 ug/ml after 24 hrs by Annexin-V-FITC/PI double labelled cytometry; format: functional
How it was run: (§4)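 K562 cells (1 × 10⁶/mL) treated 24 h, then resuspended in binding buffer. Stained with Annexin V-FITC and PI for 15 min at room temperature in the dark, diluted in binding buffer, analyzed by flow cytometry. Apoptosis rate given as mean ± S.D. of at least three independent experiments.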

HepG2 = assay: Cytotoxicity in human HepG2 cells after 48 hrs by MTT assay; format: functional, cell-based; settings: HepG2, 48 h; how it was run: as §1
K562 [11] = assay: Induction of apoptosis in human K562 cells at 10 ug/ml after 24 hrs by Annexin-V-FITC/PI double labelled cytometry; format: functional; how it was run: as §4
K562 [12] = assay: Cytotoxicity in human K562 cells after 48 hrs by MTT assay; format: functional, cell-based; settings: K562, 48 h; how it was run: as §1
Mus musculus = assay: Acute toxicity in human A549 cells xenografted mouse at 10 to 80 mg/kg; format: organism-based; parameters: dose 10-80 mg/kg; settings: in vivo
A549 [13] = assay: Antitumor activity against human A549 cells xenografted in nude mouse assessed as increase in tumor volume at 8 mg/kg, ip administered every 2 days for 19 days measured on day 19 postimplantation relative to tumor volume on day of implantation; format: functional; settings: route intraperitoneal; how it was run: as §3
K562 [14] = assay: Cell cycle arrest in human K562 cells assessed as accumulation at G1 phase at 2 ug/ml after 24 hrs by flow cytometry; format: functional; how it was run: as §2

Cc1cc(C)c(-n2cc[n+](CC(=O)c3ccc4ccccc4c3)c2)c(C)c1.[Br-]
IC50 (SMMC-7721): 1.8 µg/mL | Activity (K562 [1]): 19% | Activity (K562 [2]): 26% | Ratio IC50 [3]: 8 | IC50 (A549 [4]): 5 µg/mL | Activity (K562 [5]): 56% | Activity (K562 [6]): 45% | IC50 (Raji): 0.7 µg/mL | Ratio IC50 [7]: 8 | IC50 (HEp-2): 0.3 µg/mL | fold change (FC) (A549 [8]): 5.3 | IC50 (EJ): 1.2 µg/mL | Activity (K562 [9]): 16% | Activity (K562 [10]): 8.1% | IC50 (HepG2): 2.2 µg/mL | Activity (K562 [11]): 15.5% | IC50 (K562 [12]): 1.7 µg/mL | Activity (Mus musculus): Non-toxic | fold change (FC) (A549 [13]): 3.1 | Activity (K562 [14]): 40%
